Experimental data taken from ChEMBL document CHEMBL4177574, “A novel class of Plasmodial ClpP protease inhibitors as potential antimalarial agents” (Bioorg Med Chem, 2017).
Activity calls are given as the source filed them. The rule behind the calls is not given here. Where a SMILES comes first, the peptide text is derived from it. The star is where a group is joined. Cbz = O=C(OCc1ccccc1)*; OBn = c1ccc(CO*)cc1

What was measured:
[1] = Inhibition of recombinant Plasmodium falciparum ClpP expressed in Escherichia coli BL21(DE3) using Suc-LLVY-AMC substrate incubated for 3 to 6 hrs by fluorimetric assay
Method in brief: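 The protease domain of PfClpP (aa 168–370) was His-tagged in pET28a, expressed in E. coli BL21(DE3) with 1 mM IPTG at 37 °C for 3–4 h, Ni-NTA purified and BCA quantified. Assay used 13 µM enzyme in 0.1 M sodium acetate pH 7.0 with 1.0 mM DTT and 50 µM Suc-LLVY-AMC final. AMC fluorescence (ex 355/em 460) was followed continuously for 3–6 h at RT; IC50 by curve fitting.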

[2] = system: Plasmodium falciparum; assay: Antimalarial activity against Plasmodium falciparum 3D7 assessed as inhibition of parasite growth incubated for 96 hrs in presence of 4% haematocrit by SYBR green dye based assay; type: functional, organism-based
Method in brief: (§1)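 P. falciparum 3D7 in RPMI with 0.5% albumax at 4% haematocrit, sorbitol-synchronized, starting parasitaemia ~1%. Compound added at final 0–100 µM, with DMSO in control wells. Growth ran 96 h and was read by SYBR green DNA-dye fluorescence. Triplicate wells, experiment repeated twice; IC50 derived from these.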

[3] = system: Plasmodium falciparum; assay: Antimalarial activity against Plasmodium falciparum 3D7 assessed as reduction in mature schizonts formation after 60 hrs post infection; type: functional, organism-based
[4] = system: Plasmodium falciparum; assay: Effect on apicoplast development in ACP-GFP expressing Plasmodium falciparum D10 at 10 uM measured during first cycle by DAPI dye based confocal laser-scanning microscopy; type: functional, organism-based
Method in brief: (§2)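 D10 ACP-GFP parasites were grown like 3D7 with 100 nM pyrimethamine, and ring stages (8–10 hpi) were treated with compound. Parasites were sampled at 36/40 hpi and 72 hpi, DAPI-stained at 2 µg/mL final for 30 min at 37 °C, and imaged by confocal microscopy for apicoplast GFP morphology.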

[5] = system: Plasmodium falciparum; assay: Inhibition of apicoplast development in ACP-GFP expressing Plasmodium falciparum D10 at 10 uM measured during second cycle by DAPI dye based confocal laser-scanning microscopy; type: functional, organism-based; method in brief: as §2
[6] = system: Plasmodium falciparum; assay: Inhibition of apicoplast growth in ACP-GFP expressing Plasmodium falciparum D10 at 10 uM measured during second cycle by DAPI dye based confocal laser-scanning microscopy; type: functional, organism-based; method in brief: as §2
[7] = system: Plasmodium falciparum; assay: Inhibition of apicoplast development in ACP-GFP expressing Plasmodium falciparum D10 assessed as induction of round stump-like structures at 10 uM measured at 72 hrs post dose by DAPI dye based confocal laser-scanning microscopy; type: functional, organism-based; method in brief: as §2
[8] = system: Plasmodium falciparum; assay: Inhibition of apicoplast development in ACP-GFP expressing Plasmodium falciparum D10 assessed as induction of round stump-like structures at 10 uM measured at 90 to 96 hrs post dose by DAPI dye based confocal laser-scanning microscopy; type: functional, organism-based
[9] = system: Plasmodium falciparum; assay: Effect on nuclear division in ACP-GFP expressing Plasmodium falciparum D10 apicoplast at 10 uM measured at 96 hrs post dose by DAPI dye based confocal laser-scanning microscopy; type: functional, organism-based
[10] = system: HeLa; assay: Cytotoxic activity against human HeLa cells assessed as reduction in cell viability incubated for 48 hrs by MTT assay
[11] = system: Plasmodium falciparum; assay: Antimalarial activity against Plasmodium falciparum 3D7 assessed as inhibition of parasite growth at 100 uM incubated for 96 hrs in presence of 4% haematocrit by SYBR green dye based assay; type: functional, organism-based; method in brief: as §1
[12] = Ratio of IC50 for inhibition of recombinant Plasmodium falciparum ClpP expressed in Escherichia coli BL21(DE3) to IC50 for antimalarial activity against Plasmodium falciparum 3D7
[13] = Plasmodium falciparum, 3D7, 96 h, read-out: IC50

Row | SMILES | IC50 [1] | Ki [1] | IC50 [2, 13] | Ki ([1]; read-out: Ki) | IC50 [2] | also measured
1 | O=C(COc1ccccc1)Nc1cc(NC(=O)COc2ccccc2)cc(C(=O)Nc2nccs2)c1 | 88 µM | – | – | 36 µM | Not Active | –
2 | CCc1ccc(CSc2ncc(Cl)c(C(=O)NCCC(=O)Nc3ccc(Cl)cc3)n2)cc1 | > 100 µM | Not Active | – | – | Not Active | –
3 | O=C(CSc1nc(SCC(=O)NCc2ccco2)nc(SCC(=O)NCc2ccco2)n1)NCc1ccco1 | 92 µM | – | – | 38 µM | Not Active | –
4 | COc1ccc(CNC(=O)C(=O)N/N=C/c2ccc(CNS(=O)(=O)c3ccc(Br)cc3)o2)cc1 | > 100 µM | Not Active | – | – | Not Active | –
5 | CCOC(=O)c1cnc(SCCN2CCOCC2)[nH]c1=O | > 100 µM | Not Active | – | – | Not Active | –
6 | CCOC(=O)c1cnc(SCC(=O)NNC(=O)Cc2ccccc2)[nH]c1=O | 42 µM | – | 82.5 µM | 17 µM | – | –
7 | Cc1cc(SCC(=O)NNC(=O)Cc2ccccc2)nc(SCC(=O)N2CCOCC2)n1 | 28.8 µM | – | 17.3 µM | 11.8 µM | – | –
8 | CCCc1cc(=O)oc2cc(OCC(=O)N[C@@H](CSCc3ccccc3)C(=O)O)ccc12 | > 100 µM | Not Active | – | – | Not Active | –
9 | COc1cccc(NC(=O)CSc2nc3sc4c(c3c(=O)n2CCc2ccccc2)CC(C(C)C)OC4)c1 (stereo unspecified) | > 100 µM | Not Active | – | – | Not Active | –
10 | CCCCOc1ccc(-c2nn(-c3ccccc3)cc2/C=C(\C#N)C(=O)NCc2ccco2)c(C)c1 | > 100 µM | Not Active | – | – | Not Active | –
11 | O=C(CNC(=O)OCc1ccccc1)N[C@@H](CCC(=O)OCc1ccccc1)C(=O)OCc1ccccc1 (Cbz-Gly-Glu(OBn)-OBn) | > 100 µM | Not Active | – | – | Not Active | –
12 | CCN(CC)c1ccc(C(=O)CSc2nc(C)cc(SCC(=O)NNC(=O)Cc3ccccc3)n2)cc1 | 28.3 µM | – | 12.1 µM | 11.6 µM | – | –
13 | O=C(O)c1cnc2n(c1=O)CC(c1ccccc1)=C(CN1CCOCC1)S2 | > 100 µM | Not Active | 11 µM | – | – | –
14 | CCOC(=O)c1cnc(SCCN2CCOCC2)n(CC(=O)c2ccccc2)c1=O | 40 µM | – | 19 µM | 16 µM | – | –
15 | CCCOc1ccc(-c2nn(-c3ccccc3)cc2/C=C2\SC(=S)N(CCc3ccccc3)C2=O)cc1F | > 100 µM | Not Active | – | – | Not Active | –
16 | Cc1cc(SCC(=O)NNC(=O)Cc2ccccc2)nc(SCCN2CCOCC2)n1 | 30.3 µM | – | 14.4 µM | 12.3 µM | – | –
17 | CCc1nnc(NC(=O)CSc2nnc(-c3cc4ccccc4cc3O)n2CCOC)s1 | 30 µM | – | 27 µM | 12.1 µM | – | –

The next lines start with results.

Row | IC50 [1] | SMILES | Ki [1] | IC50 [2, 13] | Ki ([1]; read-out: Ki) | IC50 [2] | also measured
18 | > 100 µM | CCN(CC)c1ccc(C(=O)CSc2ncc(C(=O)NCCCc3ccccc3)c(=O)n2Cc2ccccc2)cc1 | Not Active | 9.2 µM | – | – | –
19 | 37.4 µM | Cc1cc(SCC(=O)NNC(=O)Cc2ccccc2)nc(SCC(=O)c2ccc(C#N)cc2)n1 | – | 12.4 µM | 15.3 µM | – | –
20 | 46 µM | O=C(NCCCc1ccccc1)c1cnc(SCC(=O)N2CCOCC2)n(Cc2ccccc2)c1=O | – | 11.7 µM | 18.8 µM | – | –
21 | 58.3 µM | CCOC(=O)CSc1ncc(C(=O)NCCCc2ccccc2)c(=O)n1Cc1ccccc1 | – | 15.9 µM | 23.8 µM | – | –
22 | 10.5 µM | O=C(NCCCc1ccccc1)c1cnc(SCCN2CCOCC2)n(Cc2ccccc2)c1=O | – | 9 µM | 2.3 µM | – | Activity [3]: Active; Activity [4]: inactive; inhibition [5]: Active; growth inhibition (GI) [6]: Active; Activity [7]: Active; Activity [8]: Active; Activity [9]: inactive; IC50 [10]: > 5 mM
23 | 72.6 µM | O=C(CSc1ncc(C(=O)NCCCc2ccccc2)c(=O)n1Cc1ccccc1)NNC(=O)Cc1ccccc1 | – | – | 29.5 µM | Not Active | inhibition [11]: inactive
24 | 45 µM | COc1ccc(C(=O)CSc2ncc(C(=O)NCCCc3ccccc3)c(=O)n2Cc2ccccc2)cc1 | – | 2.4 µM | 18 µM | – | Ratio IC50 [12]: 20
25 | 23 µM | CC(CCc1ccccc1)NC(=O)CSc1nc2sc3c(c2c(=O)n1CCc1ccccc1)CC(C(C)C)OC3 (stereo unspecified) | – | 25 µM | 9 µM | – | –
26 | 24 µM | O=C(CSc1ncc(C(=O)NCCCc2ccccc2)c(=O)n1Cc1ccccc1)c1ccccc1 | – | 20 µM | 10 µM | – | –
27 | > 100 µM | N#Cc1ccc(C(=O)CSc2ncc(C(=O)NCCCc3ccccc3)c(=O)n2Cc2ccccc2)cc1 | Not Active | 13.7 µM | – | – | –
28 | 34.7 µM | COc1ccc(C(=O)CSc2nc(C)cc(SCC(=O)NNC(=O)Cc3ccccc3)n2)cc1 | – | 11.8 µM | 14.2 µM | – | –
29 | 53 µM | O=C(CSc1ncc(C(=O)NCCCc2ccccc2)c(=O)n1Cc1ccccc1)c1ccc(O)cc1 | – | 9.2 µM | 21.6 µM | – | –
30 | 44 µM | O=C(NCCCc1ccccc1)c1cnc(SCCN2CCOCC2)[nH]c1=O | – | 22 µM | 18 µM | – | –
31 | 26 µM | Cc1cc(SCC(=O)NNC(=O)Cc2ccccc2)nc(SCC(=O)c2ccccc2)n1 | – | 75 µM | 11 µM | – | –
32 | > 100 µM | CC(C)C1Cc2c(sc3nc(SCC(=O)NCc4ccccc4)n(CCc4ccccc4)c(=O)c23)CO1 (stereo unspecified) | Not Active | – | – | Not Active | –
